Only some compounds are listed: those with a hit (about 4.6% of all), similar ones and a draw of the others.
OX1R antag-1 = antagonists of human orexin 1 receptor. O43613. CHO/OX1R cells, Fluo-8 calcium fluorescence, orexin A. inhibition, % at 5 µM. 330,000 tested, 0.43% active. AID 434989;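 active = inhibition above its plate's threshold, mean inhibition of all tested compounds on the plate plus 3 SD, cut at about 37% in these data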
GPR7 antagonist = human neuropeptides B/W receptor 1 antagonism. GPR7-expressing cells, fluorescence antagonist assay. inhibition, % at 4.4 µM. 290,000 tested, 1.1% active; in the data active = inhibition above about 16%, passing the limit was not always enough;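 note: cells stimulated with the agonist NPW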
Target sequence (P48145 whole entry, looked up): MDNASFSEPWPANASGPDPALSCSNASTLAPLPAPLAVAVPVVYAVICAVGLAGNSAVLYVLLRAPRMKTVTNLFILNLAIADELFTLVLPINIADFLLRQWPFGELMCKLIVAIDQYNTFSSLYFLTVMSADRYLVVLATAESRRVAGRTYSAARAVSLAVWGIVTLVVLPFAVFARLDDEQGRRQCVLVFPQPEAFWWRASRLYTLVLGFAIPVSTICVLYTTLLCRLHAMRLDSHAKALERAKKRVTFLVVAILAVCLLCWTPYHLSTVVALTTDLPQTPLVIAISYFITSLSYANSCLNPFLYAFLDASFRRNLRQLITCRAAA
TAAR1 ag = agonists of human TAAR1. AID 624467. CHO RD-HGA16 TAAR1, Fluo-8 calcium fluorescence; vehicle wells 0%, saturating PEA agonist 100%. Q96RJ0. 360,000 tested, 0.99% active. activation, % at 3 µM;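 active = activation above the mean activation of all test compounds in the run plus 3 SD, cut at about 38% in these data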
Target sequence (Q96RJ0 whole entry, looked up): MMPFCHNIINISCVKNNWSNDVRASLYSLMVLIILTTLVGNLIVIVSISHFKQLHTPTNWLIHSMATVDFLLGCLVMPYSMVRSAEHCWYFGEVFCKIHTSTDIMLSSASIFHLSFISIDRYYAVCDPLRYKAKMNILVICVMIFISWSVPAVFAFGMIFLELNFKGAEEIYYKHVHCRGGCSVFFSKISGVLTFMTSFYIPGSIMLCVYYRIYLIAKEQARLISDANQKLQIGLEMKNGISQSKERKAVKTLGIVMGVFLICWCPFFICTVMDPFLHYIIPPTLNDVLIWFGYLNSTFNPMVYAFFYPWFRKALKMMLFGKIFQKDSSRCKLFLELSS
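System: CHO-derived RD-HGA16 cells with stable Gα16 and human TAAR1 / Times: 17-24 h plating, Fluo-8 75 min 37 °C, 30 min RT / Technique: calcium-sensitive Fluo-8 signal, excitation 470-495, emission 515-575 nm / Measure: % activation relative to PEA EC100 response / Benchmarks: DMSO and PEA EC100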
TAAR1 antag = antagonists of human TAAR1. 360,000 tested, 1.5% active. inhibition, % at 3 µM. CHO RD-HGA16 TAAR1, Fluo-8 calcium fluorescence, antagonist. AID 624466;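 active = inhibition above a per-plate cutoff, the mean inhibition of test compounds on that plate plus 3 SD, cut at about 49% in these data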
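Assay system: CHO-derived RD-HGA16 cells stably expressing human TAAR1 plus Gα16. Timing: 140 s kinetic read after compound, 140 s after agonist. Technique: kinetic Fluo-8 calcium fluorescence measurement. Measure: % inhibition of agonist calcium response.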
OX1R antag-2 = blocks the human orexin 1 receptor; O43613; OX1R-expressing cells, FRET antagonist read-out; inhibition, % at 6.6 µM; 330,000 tested, 1.8% active; in the data active = inhibition mostly above about 38%, no sharp cut-off; inactive = mostly below about 40%
CHO parental Ca = signal in parental CHO cells, OX1R antagonist counter-screen. parental CHO-K1, ATP-induced calcium, Fluo-8 fluorescence. inhibition, % at 5.6 µM. 330,000 tested, 0.63% active;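 active = inhibition above that plate's mean sample inhibition plus 3 SD, cut at about 26% in these data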
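Assay system: parental CHO cells; Read-out basis: percent inhibition of ATP-evoked calcium rise, normalized to controls; Benchmarks: ATP and no-ATP DMSO wells; Compound dosing: single nominal dose of 5.6 µM per compound; Signal: Fluo-8 calcium dye fluorescence; Also added: ATP as calcium-mobilizing challenge; Repeats: singlicate.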
TAAR1 nonsel count = nonselective antagonist in TAAR1 antagonist counter-screen; AID 651780; counterscreen cell line, calcium fluorescence, antagonist mode; 2,400 tested, 77% active; inhibition, % at 3 µM; shares compounds with TAAR1 antag; in the data active = inhibition above about 22%;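 note: CHO-Ga16 host cells stimulated with ATP at an EC80 level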
TAAR1 antag conf = human TAAR1 antagonism, confirmed | TAAR1-expressing cells, fluorescence antagonist read-out | shares compounds with TAAR1 antag | 2,400 tested, 40% active | AID 651785 | inhibition, % at 3 µM; in the data active = inhibition above about 49%;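 note: CHO-Ga16 host cells challenged with agonist PEA near its EC80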
Ga16 nonsel ag = nonselective Ga16 agonism, counter-screen; shares compounds with TAAR1 antag; Ga16-expressing cells, calcium fluorescence, agonist counterscreen; activation, % at 3 µM; 2,400 tested, 18% active; AID 651953; in the data active = activation above about 12%
TAAR1 ag count = TAAR1 agonism, antagonist counter-screen; shares compounds with TAAR1 antag; hTAAR1 cell line, fluorescence activation, agonist mode; activation, % at 3 µM; 2,400 tested, 2% active; AID 651955; in the data active = activation above about 37%;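 note: CHO cells stably expressing TAAR1 with calcium dye readout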
Numbers stand for hits; . = inactive; / = no result given.

SMILES	OX1R antag-1	GPR7 antagonist	TAAR1 ag	TAAR1 antag	OX1R antag-2	CHO parental Ca	TAAR1 nonsel count	TAAR1 antag conf	Ga16 nonsel ag	TAAR1 ag count
Oc1c(C(c2cccs2)N2CCN(c3ccccc3)CC2)ccc2cccnc12 (centres undefined)	.	.	/	/	.	.	/	/	/	/
COc1cc2c(cc1CNC[C@H]1O[C@@H](n3ccc(N)nc3=O)[C@H](O)[C@@H]1O)OCO2	/	/	.	.	/	/	/	/	/	/
CC1=CC(=O)C=C(C)C1=NOC(=O)/C=C\c1ccccc1	.	.	.	.	.	.	/	/	/	/
Cc1ccc(C)c(N2CCN(C(=O)CCS(=O)(=O)c3ccc4c(c3)NC(=O)CO4)CC2)c1	66	.	.	85	.	57	43	57	15	.
Cc1ccc2oc(=O)c3cc(C(=O)NCCCN4C(C)CCCC4C)sc3c2c1 (centres undefined)	.	.	.	.	.	.	/	/	/	/
COC(=O)C1=C(C)N(Cc2ccc(F)cc2)C(=S)NC1c1cccc(Br)c1 (centres undefined)	/	/	.	54	/	/	.	.	.	.
CCO[C@@H]1OC(C(=O)N2CCN(Cc3ccccc3)CC2)=C[C@H](c2csc3ccccc23)[C@H]1CCCO	.	.	.	52	.	.	23	.	.	.
COc1ccc(CCNC(=O)C2CCCCC2C(=O)O)cc1OC (centres undefined)	.	.	/	/	.	.	/	/	/	/
CC(CNC(=O)[C@@H](Cc1ccccc1)NC(=O)[C@H]1O[C@@H](n2ccc(=O)[nH]c2=O)[C@H](O)[C@@H]1O)c1ccccc1 (some centres undefined)	/	/	.	.	/	/	/	/	/	/
CN(C)c1ccc(Nc2nc(N)c3ccccc3n2)cc1	.	.	.	.	.	.	/	/	/	/
C/C(=N\NC(=O)c1nnn(-c2nonc2N)c1C(C)C)c1cc(C)sc1C	.	.	.	.	.	.	/	/	/	/
COc1ccc(-c2nc(C(=O)NCC3CCCO3)cc3c2[nH]c2ccccc23)cc1 (centres undefined)	.	.	.	67	.	.	25	.	.	.
N#Cc1ccc(-c2csc(NC(=O)/C=C/c3cccs3)n2)cc1	.	.	.	61.2	.	.	39.9	51.5	.	.
Cc1cccnc1NC(=O)CN1C(=O)COc2ccc(Cl)cc21	.	.	.	.	.	.	/	/	/	/
CC(C)Cn1c(-c2ccco2)nc2c(c(=O)c3ccccc3n2C)c1=O	.	.	.	.	.	.	/	/	/	/
Cc1cn([C@H](C(=O)NCCCCCCCCCCC(=O)N2CCN(C(=O)OC(C)(C)C)CC2)[C@@H](C)O)nn1	.	/	.	63	.	.	24	.	.	.
COc1c(C)cc(Br)cc1C(=O)Nc1cccc(NC(=O)c2ccco2)c1	.	.	/	/	.	.	/	/	/	/
COc1ccccc1N(C)S(=O)(=O)c1ccc(C(=O)Nc2ccc(C(N)=O)cc2)cc1	.	/	.	54	.	.	24	.	.	.
C=CCNc1nc(N)c(C(=C(C#N)C#N)c2ccc(Br)cc2)s1	.	.	.	68	.	.	27	62	.	.
COc1cccc(-c2nn(-c3ccccc3)cc2C(=O)Nc2nccs2)c1	.	.	.	65	.	.	.	49	.	.
O=C(N[C@H](C(=O)N1CCC[C@H]1C(=O)NC1CCCC1)c1ccccc1)c1ccc(Cl)c(Cl)c1	/	/	.	.	/	/	/	/	/	/
COc1cccc(NC(=O)c2cc(-c3ccccn3)nc3ccccc23)c1	.	/	.	56	.	.	28	.	.	.
C#CCNC(=O)C[C@H]1C[C@@]2(C(=O)OC)C(=C[C@H](COCc3ccccc3)O[C@@H]2C)N(CCC2=CCCCC2)C1=O	/	/	.	.	/	/	/	/	/	/
CCOCc1c(C(=O)NC2=Nc3ccccc3NC(CC)=C2C(=O)OCC)oc2ccccc12	.	.	.	61	40	.	30	55	.	.
O=C(CCC(=O)N1CCCCCC1)NCc1ccc(F)cc1	.	.	.	.	.	.	/	/	/	/
SMILES	OX1R antag-1	GPR7 antagonist	TAAR1 ag	TAAR1 antag	OX1R antag-2	CHO parental Ca	TAAR1 nonsel count	TAAR1 antag conf	Ga16 nonsel ag	TAAR1 ag count
CC(=O)OCCN(C)c1cc(SC(C)C)c2nonc2c1[N+](=O)[O-]	.	.	.	.	.	.	/	/	/	/
Cc1ccccc1-c1nc(C(=O)NCC2CCCO2)cc2c1[nH]c1ccccc12 (centres undefined)	.	.	.	55	.	.	28	.	.	.
COc1ccc(NC(=O)C(=O)Nc2cccc3cccnc23)c(OC)c1	.	.	.	.	.	.	/	/	/	/
O=C(NCc1ccc(Cl)cc1)C1CCN(C(=O)c2ccco2)CC1	.	.	.	.	.	.	/	/	/	/
OCCC1CN(Cc2ccccc2-c2ccco2)CCN1Cc1ccccc1 (centres undefined)	.	.	.	.	.	.	/	/	/	/
Cc1cc(OCc2cccc(Cl)c2)c(C)cc1CN1CCOCC1	.	.	.	.	.	.	/	/	/	/
Cc1ccc(C2=N/C(=C\c3cccc(F)c3)C(=O)O2)cc1	.	.	.	.	.	.	/	/	/	/
COc1ccc(C(=O)C(CN2CCCC2)c2ccccc2)cc1 (centres undefined)	.	.	.	.	.	.	/	/	/	/
COc1cccc(CNC(=O)C2CCN(S(=O)(=O)c3ccc4c(c3)C(C)(C)C(=O)N4C)CC2)c1	/	/	.	.	/	/	/	/	/	/
CCCN(CC1CC1)C(=O)COC(=O)c1ccc2c(c1)C(=O)N(c1ccc(OCC)cc1)C2=O	.	.	.	55	.	.	30	.	.	.
CN(c1ccccc1)S(=O)(=O)c1ccc(C(=O)NCc2ccc(F)cc2)cc1	.	/	.	64	.	.	42	58	12	.
Cc1cc(-c2cc(NC(=O)Cc3c[nH]c4ccccc34)ccc2Nc2cccnc2)ccc1F	/	/	.	62.9	/	/	26.8	.	.	.

Screening data: PubChem, The Scripps Research Institute Molecular Screening Center
